Columns and labels:
Rattus norvegicus [1] = experiment: Percentage of control was measured on rat liver cathepsin B by a single intraperitoneal dose of 10 mg/kg; type: functional
Outline: (§1)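 Female Lewis rats, single intraperitoneal dose as CMC suspension; livers removed 4-5 h postdose, frozen homogenate supernatant assayed fluorimetrically with Z-Arg-Arg-NMec in 0.1 M KH2PO4 pH 6.0, 1 mM EDTA, 1 mM DTT, 37 °C 30 min; protein-normalized activity as % of CMC control; two dilutions in triplicate per animal, 4-5 animals per group.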

Cathepsin B (Bos taurus) = Cathepsin B (Bos taurus) (UniProt P07688); experiment: Rate of cathepsin B inactivation in vitro in bovine spleen; type: tissue-based
Outline: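 Purified bovine spleen cathepsin B; continuous fluorometric assay in 0.1 M potassium phosphate, 1.25 mM EDTA, 1 mM dithiothreitol, pH 6.0, 25 °C; second-order inactivation rate constant k/K (M-1 s-1) determined.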

Rattus norvegicus [2] = experiment: Percentage of control was measured on rat liver cathepsin B by a single intraperitoneal dose.(dose =10 mg/kg); type: functional; outline: as §1
Rattus norvegicus [3] = experiment: Percentage of control was measured on rat liver cathepsin B by a single oral dose.(dose =50 mg/kg); type: functional
Outline: (§2)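 Rats dosed once by gavage with compound suspended in CMC; livers taken 4-5 h postdose, frozen, homogenized and centrifuged; supernatant cathepsin B activity read with Z-Arg-Arg-NMec at pH 6.0, 37 °C, 30 min, quenched with chloroacetate/acetate pH 4.3; specific activity given as % of vehicle control, two dilutions in triplicate, 4-5 animals per group.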

Rattus norvegicus [4] = experiment: Percentage of control was measured on rat liver cathepsin B by a single oral dose of 50 mg/kg; type: functional; outline: as §2
Rattus norvegicus [5] = experiment: Percentage of control was measured on rat liver cathepsin B by a single intraperitoneal dose.(dose =100 mg/kg); type: functional; outline: as §1
Rattus norvegicus [6] = experiment: Percentage of control was measured on rat liver cathepsin B by a single oral dose.(dose =100 mg/kg); type: functional; outline: as §2
[7] = Half-life measured in in vitro Cathepsin B assay in human plasma; type: ADME, cell-free
Rattus norvegicus [8] = experiment: ED50 value was determined for rat heart at 20h postdose by subcutaneous administration; type: functional; settings: sc
Outline: (§3)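 Female Lewis rats (150-200 g, usually four per group), single subcutaneous dose suspended in CMC; heart, liver or skeletal muscle harvested 20 h postdose, frozen in liquid nitrogen, homogenized, clarified at 15000g. Cathepsin B measured as Z-Arg-Arg-NMec (20 μM solution) hydrolysis, pH 6.0, 37 °C 30 min, fluorescence ex 340/em 460; specific activity as % of vehicle control; ED50 from dose-response.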

Rattus norvegicus [9] = experiment: ED50 value was determined for rat liver at 20h postdose by subcutaneous administration; type: functional; settings: sc; outline: as §3
Rattus norvegicus [10] = experiment: ED50 value was determined for rat skeletal muscle at 20h postdose by subcutaneous administration; type: functional; settings: Muscle tissue, sc; outline: as §3
[11] = Half-life measured in rat plasma
Rattus norvegicus [12] = experiment: Percent inhibition was measured on rat liver cathepsin B by a single subcutaneous dose of 20 mg/kg
Rattus norvegicus [13] = experiment: Percent inhibition was measured on rat heart cathepsin B by a single subcutaneous dose of 20 mg/kg
Rattus norvegicus [14] = experiment: Percent inhibition was measured on rat spleen cathepsin B by a single subcutaneous dose of 20 mg/kg
Rattus norvegicus [15] = experiment: Percent inhibition was measured on rat pancreas cathepsin B by a single subcutaneous dose of 20 mg/kg
Rattus norvegicus [16] = experiment: Percent inhibition was measured on rat skeletal tissue cathepsin B by a single subcutaneous dose of 20 mg/kg

CC(C)C[C@H](NC(=O)[C@H]1O[C@@H]1C(=O)O)C(=O)NCCCCN=C(N)N [E-64]
Control (Rattus norvegicus [1]): 24%

Cc1cc(C)c(C(=O)OCC(=O)[C@@H](C)NC(=O)[C@H](Cc2ccccc2)NC(=O)c2ccc(C(=O)NS(=O)(=O)c3ccccc3)cc2)c(C)c1
k/K (Cathepsin B (Bos taurus)): 2500 M⁻¹ s⁻¹
Control (Rattus norvegicus [2]): 68%
Control (Rattus norvegicus [3]): 62%

Cc1cc(C)c(C(=O)OCC(=O)[C@@H](C)NC(=O)[C@H](Cc2ccccc2)NC(=O)CCC(=O)O)c(C)c1
k/K (Cathepsin B (Bos taurus)): 1000 M⁻¹ s⁻¹
Control (Rattus norvegicus [2]): 23%
Control (Rattus norvegicus [3]): 31%

Cc1cc(C)c(C(=O)OCC(=O)CNC(=O)[C@H](Cc2ccccc2)NC(=O)CCC(=O)O)c(C)c1
k/K (Cathepsin B (Bos taurus)): 700 M⁻¹ s⁻¹
Control (Rattus norvegicus [4]): 49%

CC(NC(=O)[C@H](Cc1ccccc1)NC(=O)OCc1ccccc1)C(=O)CF (some centres not stated)
k/K (Cathepsin B (Bos taurus)): 21000 M⁻¹ s⁻¹
Control (Rattus norvegicus [4]): 7%

Cc1c(C)c(C(=O)OCC(=O)[C@H](C)NC(=O)[C@H](Cc2ccccc2)NC(=O)OCc2ccccc2)c(C)c(C)c1C(=O)O
k/K (Cathepsin B (Bos taurus)): 63000 M⁻¹ s⁻¹
Control (Rattus norvegicus [1]): 53%
Control (Rattus norvegicus [4]): 79%

COc1ccc(C[C@H](NC(=O)OCc2ccccc2)C(=O)N[C@@H](CCCCN)C(=O)COC(=O)c2c(C)cc(C)cc2C)cc1.O=C(O)C(F)(F)F
k/K (Cathepsin B (Bos taurus)): 170000 M⁻¹ s⁻¹
Control (Rattus norvegicus [4]): 30%

COC(=O)CCC(=O)N[C@@H](Cc1ccccc1)C(=O)N[C@H](C)C(=O)COC(=O)c1c(C)cc(C)cc1C
k/K (Cathepsin B (Bos taurus)): 4000 M⁻¹ s⁻¹
Control (Rattus norvegicus [2]): 38%
Control (Rattus norvegicus [3]): 50%

Cc1cc(C)c(C(=O)OCC(=O)CNC(=O)[C@H](Cc2ccccc2)NC(=O)OCc2ccccc2)c(C)c1
k/K (Cathepsin B (Bos taurus)): 9900 M⁻¹ s⁻¹
Control (Rattus norvegicus [3]): 29%

Cc1cc(C)c(C(=O)OCC(=O)[C@@H](C)NC(=O)[C@H](Cc2ccccc2)NC(=O)OCc2ccccc2)c(C)c1
k/K (Cathepsin B (Bos taurus)): 14000 M⁻¹ s⁻¹
Control (Rattus norvegicus [5]): 69%
Control (Rattus norvegicus [6]): 78%

Cc1cc(C)c(C(=O)OCC(=O)[C@H](CCCCN)NC(=O)[C@H](Cc2ccccc2)NC(=O)OCc2ccccc2)c(C)c1.Cl
half-life [7]: > 1980 min
k/K (Cathepsin B (Bos taurus)): 230000 M⁻¹ s⁻¹
Control (Rattus norvegicus [1]): 4%
Control (Rattus norvegicus [4]): 11%
ED50 (Rattus norvegicus [8]): ~0.1 mg/kg
ED50 (Rattus norvegicus [9]): 2.4 mg/kg
ED50 (Rattus norvegicus [10]): 1 mg/kg
half-life [11]: 96 min
Inhibition % (Rattus norvegicus [12]): 96%
Inhibition % (Rattus norvegicus [13]): 94%
Inhibition % (Rattus norvegicus [14]): 98%
Inhibition % (Rattus norvegicus [15]): 96%
Inhibition % (Rattus norvegicus [16]): 72%
